Measurements: ChEMBL document CHEMBL3352023, “C-terminal residue optimization and fragment merging: discovery of a potent Peptide-hybrid inhibitor of dengue protease” (ACS Med Chem Lett, 2014)
Active and inactive are the calls of the source. The calls are words filed in the database; no cut-off is given here. Square brackets hold non-standard residues; d marks the D form. Peptide text beside a SMILES is read from it. * marks the point of attachment. ξ: configuration not given here. Phe(4-NO2) = N[C@@H](Cc1ccc([N+](=O)[O-])cc1)C(=O)O; Phe(4-CN) = N#Cc1ccc(C[C@H](N)C(=O)O)cc1; 2Pal = N[C@@H](Cc1ccccn1)C(=O)O; 3Pal = N[C@@H](Cc1cccnc1)C(=O)O; Cha = N[C@@H](CC1CCCCC1)C(=O)O; Phg = N[C@H](C(=O)O)c1ccccc1; Tle = CC(C)(C)[C@H](N)C(=O)O; ξTic = O=C(O)C1Cc2ccccc2CN1; ξChg = NC(C(=O)O)C1CCCCC1; 3Abz = Nc1cccc(C(=O)O)c1; 4Abz = Nc1ccc(C(=O)O)cc1; Nva = CCC[C@H](N)C(=O)O; 2Abz = Nc1ccccc1C(=O)O; ξPip = O=C(O)C1CCCCN1; ξPra = C#CCC(N)C(=O)O; Aib = CC(C)(N)C(=O)O; Bz = O=C(c1ccccc1)*; βAla = NCCC(=O)O

Tests used:
[1] = target: Genome polyprotein (dengue virus type 2) (UniProt P12823); assay: Inhibition of Dengue virus serotype 2 NS2B-NS3 protease at 50 uM by homogeneous fluorimetric assay
Genome polyprotein [2] = target: Genome polyprotein (dengue virus type 2, UniProt P12823); assay: Inhibition of Dengue virus serotype 2 NS2B-NS3 protease by homogeneous fluorimetric assay
[3] = target: Genome polyprotein (West Nile virus) (UniProt P06935); assay: Inhibition of West Nile virus […] NS2B-NS3 protease at 50 uM by homogeneous fluorimetric assay
Summary of the method: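 WNV NS2B-NS3 protease percent inhibition, homogeneous fluorimetric assay: enzyme 150 nM, inhibitor 50 μM, substrate 50 μM (Km = 212 μM); triplicate, SD below 10%.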

[4] = target: Prothrombin (Homo sapiens) (UniProt P00734); assay: Inhibition of thrombin (unknown origin) at 25 uM by homogeneous fluorimetric assay
Genome polyprotein [5] = target: Genome polyprotein (West Nile virus, UniProt P06935); assay: Inhibition of West Nile virus […] NS2B-NS3 protease by homogeneous fluorimetric assay
Genome polyprotein (West Nile virus, UniProt P06935), sequence (P06935 1371-1501 limits assumed): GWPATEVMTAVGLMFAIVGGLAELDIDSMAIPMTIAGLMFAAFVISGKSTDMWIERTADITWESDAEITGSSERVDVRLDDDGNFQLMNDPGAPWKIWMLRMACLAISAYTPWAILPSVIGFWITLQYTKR
Genome polyprotein (West Nile virus, UniProt P06935), sequence (P06935 1502-2120 limits assumed): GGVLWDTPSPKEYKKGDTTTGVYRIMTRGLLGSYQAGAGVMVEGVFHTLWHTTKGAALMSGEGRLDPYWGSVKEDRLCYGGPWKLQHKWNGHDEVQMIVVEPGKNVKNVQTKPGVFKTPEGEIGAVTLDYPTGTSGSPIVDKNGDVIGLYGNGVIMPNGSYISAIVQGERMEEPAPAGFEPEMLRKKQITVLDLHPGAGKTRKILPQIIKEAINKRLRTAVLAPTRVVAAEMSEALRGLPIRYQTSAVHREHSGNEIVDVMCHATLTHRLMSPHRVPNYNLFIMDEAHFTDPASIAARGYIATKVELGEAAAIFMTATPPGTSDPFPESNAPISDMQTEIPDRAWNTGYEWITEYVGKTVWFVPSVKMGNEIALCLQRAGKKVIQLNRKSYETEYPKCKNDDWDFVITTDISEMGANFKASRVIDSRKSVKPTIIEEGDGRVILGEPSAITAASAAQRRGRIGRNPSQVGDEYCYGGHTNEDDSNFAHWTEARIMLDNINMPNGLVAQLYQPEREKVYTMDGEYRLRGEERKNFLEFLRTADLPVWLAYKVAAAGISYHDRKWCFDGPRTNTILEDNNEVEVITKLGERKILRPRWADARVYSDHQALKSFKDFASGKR

Genome polyprotein (West Nile virus), sequence (P06935 whole entry): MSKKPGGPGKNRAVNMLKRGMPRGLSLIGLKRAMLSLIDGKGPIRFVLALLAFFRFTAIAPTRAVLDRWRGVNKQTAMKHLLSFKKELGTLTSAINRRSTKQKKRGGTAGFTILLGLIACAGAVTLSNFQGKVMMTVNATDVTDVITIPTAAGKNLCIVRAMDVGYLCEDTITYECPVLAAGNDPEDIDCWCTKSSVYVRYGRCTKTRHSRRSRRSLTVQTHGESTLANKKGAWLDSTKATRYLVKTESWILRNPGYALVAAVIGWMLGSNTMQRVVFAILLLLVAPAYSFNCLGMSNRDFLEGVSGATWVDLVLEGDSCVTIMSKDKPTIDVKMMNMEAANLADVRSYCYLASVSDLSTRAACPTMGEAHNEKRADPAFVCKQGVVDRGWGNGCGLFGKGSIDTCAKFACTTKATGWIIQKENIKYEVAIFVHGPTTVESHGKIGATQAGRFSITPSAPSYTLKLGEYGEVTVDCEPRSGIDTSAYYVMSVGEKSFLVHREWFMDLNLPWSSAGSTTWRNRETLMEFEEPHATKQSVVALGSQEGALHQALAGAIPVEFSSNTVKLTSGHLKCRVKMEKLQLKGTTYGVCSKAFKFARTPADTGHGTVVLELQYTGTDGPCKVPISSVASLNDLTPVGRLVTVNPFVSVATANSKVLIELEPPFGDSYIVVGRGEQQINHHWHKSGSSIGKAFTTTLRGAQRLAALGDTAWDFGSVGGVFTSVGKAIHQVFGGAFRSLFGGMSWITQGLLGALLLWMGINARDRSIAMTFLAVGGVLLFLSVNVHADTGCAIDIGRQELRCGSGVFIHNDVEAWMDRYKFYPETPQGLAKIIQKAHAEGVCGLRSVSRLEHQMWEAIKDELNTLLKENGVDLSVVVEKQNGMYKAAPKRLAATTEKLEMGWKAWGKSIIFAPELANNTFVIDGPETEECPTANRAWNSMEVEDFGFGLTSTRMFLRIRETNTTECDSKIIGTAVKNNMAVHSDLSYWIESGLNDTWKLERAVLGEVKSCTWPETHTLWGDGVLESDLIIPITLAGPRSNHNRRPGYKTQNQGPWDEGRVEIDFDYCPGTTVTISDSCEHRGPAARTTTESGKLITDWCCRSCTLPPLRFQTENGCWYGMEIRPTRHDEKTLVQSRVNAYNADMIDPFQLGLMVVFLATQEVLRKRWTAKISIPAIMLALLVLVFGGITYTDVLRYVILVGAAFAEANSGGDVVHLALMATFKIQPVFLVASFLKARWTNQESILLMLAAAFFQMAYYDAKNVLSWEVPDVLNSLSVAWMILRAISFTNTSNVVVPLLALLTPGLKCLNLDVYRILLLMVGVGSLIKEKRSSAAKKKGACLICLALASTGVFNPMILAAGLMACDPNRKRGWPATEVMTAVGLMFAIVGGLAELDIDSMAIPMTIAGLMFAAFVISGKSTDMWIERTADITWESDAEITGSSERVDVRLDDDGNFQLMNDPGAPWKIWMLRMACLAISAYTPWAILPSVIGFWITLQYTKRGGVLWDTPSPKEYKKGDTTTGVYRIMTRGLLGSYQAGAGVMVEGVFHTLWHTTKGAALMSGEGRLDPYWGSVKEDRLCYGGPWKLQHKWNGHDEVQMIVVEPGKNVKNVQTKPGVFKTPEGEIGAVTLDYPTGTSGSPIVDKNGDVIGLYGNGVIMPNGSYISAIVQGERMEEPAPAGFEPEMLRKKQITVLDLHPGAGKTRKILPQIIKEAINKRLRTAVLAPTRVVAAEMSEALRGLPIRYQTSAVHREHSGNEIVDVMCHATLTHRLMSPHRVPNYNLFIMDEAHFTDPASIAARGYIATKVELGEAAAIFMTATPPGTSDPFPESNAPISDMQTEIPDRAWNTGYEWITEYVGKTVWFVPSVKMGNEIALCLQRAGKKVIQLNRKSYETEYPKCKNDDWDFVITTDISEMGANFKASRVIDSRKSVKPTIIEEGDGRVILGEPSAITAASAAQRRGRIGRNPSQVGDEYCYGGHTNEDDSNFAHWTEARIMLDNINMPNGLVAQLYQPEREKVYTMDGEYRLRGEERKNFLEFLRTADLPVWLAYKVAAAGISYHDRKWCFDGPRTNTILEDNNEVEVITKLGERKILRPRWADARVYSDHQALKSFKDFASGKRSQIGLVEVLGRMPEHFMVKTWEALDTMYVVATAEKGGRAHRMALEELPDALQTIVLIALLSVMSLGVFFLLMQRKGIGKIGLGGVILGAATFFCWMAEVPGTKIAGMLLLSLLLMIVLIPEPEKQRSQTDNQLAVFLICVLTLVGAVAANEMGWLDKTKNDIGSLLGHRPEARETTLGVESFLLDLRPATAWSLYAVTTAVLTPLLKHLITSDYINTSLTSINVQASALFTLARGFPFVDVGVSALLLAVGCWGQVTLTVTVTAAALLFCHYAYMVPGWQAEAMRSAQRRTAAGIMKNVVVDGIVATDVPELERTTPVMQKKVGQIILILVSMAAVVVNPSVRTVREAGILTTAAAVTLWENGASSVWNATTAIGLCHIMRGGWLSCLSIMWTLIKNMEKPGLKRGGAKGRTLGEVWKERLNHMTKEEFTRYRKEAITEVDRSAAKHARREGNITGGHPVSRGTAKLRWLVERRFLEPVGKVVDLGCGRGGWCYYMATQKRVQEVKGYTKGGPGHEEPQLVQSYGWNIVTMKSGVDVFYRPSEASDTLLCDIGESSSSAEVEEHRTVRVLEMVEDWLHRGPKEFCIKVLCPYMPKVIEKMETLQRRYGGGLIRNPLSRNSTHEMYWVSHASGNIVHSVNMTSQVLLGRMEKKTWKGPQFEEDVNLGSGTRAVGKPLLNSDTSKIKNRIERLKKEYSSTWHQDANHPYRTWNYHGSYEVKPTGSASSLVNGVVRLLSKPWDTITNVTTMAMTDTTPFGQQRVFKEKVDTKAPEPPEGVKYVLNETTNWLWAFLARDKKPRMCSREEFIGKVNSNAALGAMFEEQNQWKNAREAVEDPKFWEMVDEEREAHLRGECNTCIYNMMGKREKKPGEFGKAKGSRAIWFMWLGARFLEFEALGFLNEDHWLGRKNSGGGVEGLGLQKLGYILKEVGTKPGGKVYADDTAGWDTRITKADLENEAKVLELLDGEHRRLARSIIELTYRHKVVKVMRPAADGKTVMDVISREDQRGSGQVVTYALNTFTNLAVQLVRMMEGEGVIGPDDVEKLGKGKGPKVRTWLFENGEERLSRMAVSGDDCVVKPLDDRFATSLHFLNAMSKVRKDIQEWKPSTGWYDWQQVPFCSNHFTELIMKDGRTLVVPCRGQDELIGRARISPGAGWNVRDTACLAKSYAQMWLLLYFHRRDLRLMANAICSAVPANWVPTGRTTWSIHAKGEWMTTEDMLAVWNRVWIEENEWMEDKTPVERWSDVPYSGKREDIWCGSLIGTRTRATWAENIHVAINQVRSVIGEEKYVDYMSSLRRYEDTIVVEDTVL

Row | inhibition [1] | IC50 (Genome polyprotein [2]) | inhibition [3] | inhibition [4] | IC50 (Genome polyprotein [5]) | Ki (Genome polyprotein [5]) | SMILES
1 | 88.5% | 5.3 µM | 28% | – | – | – | CCCC[C@H](NC(=O)[C@H](CCCCN)NC(=O)[C@H](CCCNC(=N)N)NC(=O)c1ccc(/C=C(\C#N)C(=O)NC2CC2)cc1)C(N)=O
2 | 98.2% | 2.5 µM | 51.8% | – | – | – | CCCC[C@H](NC(=O)[C@H](CCCCN)NC(=O)[C@H](CCCNC(=N)N)NC(=O)c1ccc(/C=C2\SC(=O)N(C3CCCC3)C2=O)cc1)C(N)=O
3 | 72.7% | 14.1 µM | 16.1% | 4.9% | – | – | CCCC[C@@H](NC(=O)[C@H](CCCCN)NC(=O)[C@H](CCCNC(=N)N)NC(=O)c1ccccc1)C(N)=O
4 | 59.2% | 24.9 µM | 38.3% | inactive | – | – | N#C/C(=C\c1ccc(C(=O)N[C@@H](CCCNC(=N)N)C(=O)N[C@@H](CCCCN)C(=O)N2Cc3ccccc3CC2C(N)=O)cc1)C(=O)NC1CC1 (stereo partly specified)
5 | 32.5% | 57.6 µM | 26.7% | 5% | – | – | CC(C)(C)[C@H](NC(=O)[C@H](CCCCN)NC(=O)[C@H](CCCNC(=N)N)NC(=O)c1ccc(/C=C(\C#N)C(=O)NC2CC2)cc1)C(N)=O
6 | 60.6% | 29.8 µM | 28% | 10.2% | – | – | CC(C)(C)[C@H](NC(=O)[C@H](CCCCN)NC(=O)[C@H](CCCNC(=N)N)NC(=O)c1ccc(/C=C2\SC(=O)N(C3CCCC3)C2=O)cc1)C(N)=O
7 | 46.6% | 35.6 µM | 26% | 7.2% | – | – | C[C@H](NC(=O)[C@H](CCCCN)NC(=O)[C@H](CCCNC(=N)N)NC(=O)c1ccccc1)C(N)=O (Bz-Arg-Lys-Ala-NH2)
8 | 56.6% | 28.2 µM | 14.9% | 4.6% | – | – | CC[C@H](C)[C@H](NC(=O)[C@H](CCCCN)NC(=O)[C@H](CCCNC(=N)N)NC(=O)c1ccccc1)C(N)=O (Bz-Arg-Lys-Ile-NH2)
9 | 20% | 192 µM | 3.6% | inactive | – | – | N=C(N)NCCC[C@H](NC(=O)c1ccccc1)C(=O)N[C@@H](CCCCN)C(=O)N1CCC[C@H]1C(N)=O (Bz-Arg-Lys-Pro-NH2)
10 | 82.3% | 7.4 µM | 12.9% | 7.9% | – | – | N=C(N)NCCC[C@H](NC(=O)c1ccccc1)C(=O)N[C@@H](CCCCN)C(=O)N[C@@H](Cc1ccc(O)cc1)C(N)=O (Bz-Arg-Lys-Tyr-NH2)
11 | 53% | 44.3 µM | 9.8% | inactive | – | – | N=C(N)NCCC[C@H](NC(=O)c1ccccc1)C(=O)N[C@@H](CCCCN)C(=O)N[C@@H](Cc1ccccn1)C(N)=O (Bz-Arg-Lys-[2Pal]-NH2)
12 | 61.3% | 30.1 µM | 12.5% | inactive | – | – | N=C(N)NCCC[C@H](NC(=O)c1ccccc1)C(=O)N[C@@H](CCCCN)C(=O)N[C@@H](Cc1cccnc1)C(N)=O (Bz-Arg-Lys-[3Pal]-NH2)
13 | 27.5% | 92.2 µM | 17.9% | 9.2% | – | – | N=C(N)NCCC[C@H](NC(=O)c1ccccc1)C(=O)N[C@@H](CCCCN)C(=O)Nc1ccc(C(N)=O)cc1 (Bz-Arg-Lys-[4Abz]-NH2)
14 | 55% | 46.7 µM | 13.7% | inactive | – | – | CC(C)(NC(=O)[C@H](CCCCN)NC(=O)[C@H](CCCNC(=N)N)NC(=O)c1ccccc1)C(N)=O (Bz-Arg-Lys-[Aib]-NH2)
15 | 80% | 8.2 µM | 19.1% | inactive | – | – | N=C(N)NCCC[C@H](NC(=O)c1ccccc1)C(=O)N[C@@H](CCCCN)C(=O)N[C@@H](CC1CCCCC1)C(N)=O (Bz-Arg-Lys-[Cha]-NH2)
16 | 66.6% | 17.5 µM | 21.3% | inactive | – | – | N=C(N)NCCC[C@H](NC(=O)c1ccccc1)C(=O)N[C@@H](CCCCN)C(=O)N[C@@H](Cc1ccc([N+](=O)[O-])cc1)C(N)=O (Bz-Arg-Lys-[Phe(4-NO2)]-NH2)
17 | 95% | 3.3 µM | 39.3% | inactive | 58 µM | 49 µM | N=C(N)NCCC[C@H](NC(=O)c1ccccc1)C(=O)N[C@@H](CCCCN)C(=O)N[C@H](C(N)=O)c1ccccc1 (Bz-Arg-Lys-[Phg]-NH2)
18 | 18.8% | 137 µM | 11.7% | inactive | – | – | CC(C)(C)[C@H](NC(=O)[C@H](CCCCN)NC(=O)[C@H](CCCNC(=N)N)NC(=O)c1ccccc1)C(N)=O (Bz-Arg-Lys-[Tle]-NH2)

Second part, the molecule before the results:

Row | SMILES | inhibition [1] | IC50 (Genome polyprotein [2]) | inhibition [3] | inhibition [4] | IC50 (Genome polyprotein [5]) | Ki (Genome polyprotein [5])
19 | CCCC[C@H](NC(=O)[C@H](CCCCN)NC(=O)[C@H](CCCNC(=N)N)NC(=O)c1ccccc1)C(N)=O | 68.1% | 13.3 µM | 7.7% | – | – | –
20 | N#C/C(=C\c1ccc(C(=O)N[C@@H](CCCNC(=N)N)C(=O)N[C@@H](CCCCN)C(=O)NC(C(N)=O)c2ccccc2)cc1)C(=O)NC1CC1 (stereo partly specified) | 98.6% | 1.3 µM | 90.2% | 5.6% | – | –
21 | N=C(N)NCCC[C@H](NC(=O)c1ccc(/C=C2\SC(=O)N(C3CCCC3)C2=O)cc1)C(=O)N[C@@H](CCCCN)C(=O)N1Cc2ccccc2CC1C(N)=O (stereo partly specified) | 85.7% | 10.5 µM | 49.4% | 7.6% | – | –
22 | N=C(N)NCCC[C@H](NC(=O)c1ccccc1)C(=O)N[C@@H](CCCCN)C(=O)NCC(N)=O (Bz-Arg-Lys-Gly-NH2) | 70.4% | 21 µM | 44.6% | 3.5% | – | –
23 | CC(C)C[C@H](NC(=O)[C@H](CCCCN)NC(=O)[C@H](CCCNC(=N)N)NC(=O)c1ccccc1)C(N)=O (Bz-Arg-Lys-Leu-NH2) | 63.2% | 22.7 µM | 18.4% | 5.9% | – | –
24 | CSCC[C@H](NC(=O)[C@H](CCCCN)NC(=O)[C@H](CCCNC(=N)N)NC(=O)c1ccccc1)C(N)=O (Bz-Arg-Lys-Met-NH2) | 45% | 47.5 µM | 11.8% | 6.2% | – | –
25 | N=C(N)NCCC[C@H](NC(=O)c1ccccc1)C(=O)N[C@@H](CCCCN)C(=O)N[C@@H](Cc1ccccc1)C(N)=O (Bz-Arg-Lys-Phe-NH2) | 80.7% | 11.9 µM | 18.2% | 7.2% | – | –
26 | N=C(N)NCCC[C@H](NC(=O)c1ccccc1)C(=O)N[C@@H](CCCCN)C(=O)N[C@@H](CO)C(N)=O (Bz-Arg-Lys-Ser-NH2) | 57.9% | 30.1 µM | 21.9% | 6.2% | – | –
27 | C[C@@H](O)[C@H](NC(=O)[C@H](CCCCN)NC(=O)[C@H](CCCNC(=N)N)NC(=O)c1ccccc1)C(N)=O (Bz-Arg-Lys-Thr-NH2) | 32.1% | 98.6 µM | 16.5% | inactive | – | –
28 | N=C(N)NCCC[C@H](NC(=O)c1ccccc1)C(=O)N[C@@H](CCCCN)C(=O)N[C@@H](Cc1c[nH]c2ccccc12)C(N)=O (Bz-Arg-Lys-Trp-NH2) | 74.1% | 17.6 µM | 32.8% | inactive | – | –
29 | CC(C)[C@H](NC(=O)[C@H](CCCCN)NC(=O)[C@H](CCCNC(=N)N)NC(=O)c1ccccc1)C(N)=O (Bz-Arg-Lys-Val-NH2) | 60% | 28.8 µM | 18.3% | 4.9% | – | –
30 | N=C(N)NCCC[C@H](NC(=O)c1ccccc1)C(=O)N[C@@H](CCCCN)C(=O)Nc1ccccc1C(N)=O (Bz-Arg-Lys-[2Abz]-NH2) | 62% | 15.8 µM | 8.7% | 6.4% | – | –
31 | N=C(N)NCCC[C@H](NC(=O)c1ccccc1)C(=O)N[C@@H](CCCCN)C(=O)Nc1cccc(C(N)=O)c1 (Bz-Arg-Lys-[3Abz]-NH2) | 27% | 96.6 µM | 23% | 5.6% | – | –
32 | CCC[C@H](NC(=O)[C@H](CCCCN)NC(=O)[C@H](CCCNC(=N)N)NC(=O)c1ccccc1)C(N)=O (Bz-Arg-Lys-[Nva]-NH2) | 62% | 25.2 µM | 8.5% | inactive | – | –
33 | N#Cc1ccc(C[C@H](NC(=O)[C@H](CCCCN)NC(=O)[C@H](CCCNC(=N)N)NC(=O)c2ccccc2)C(N)=O)cc1 (Bz-Arg-Lys-[Phe(4-CN)]-NH2) | 71.7% | 14.4 µM | 15.9% | inactive | – | –
34 | N=C(N)NCCC[C@H](NC(=O)c1ccccc1)C(=O)N[C@@H](CCCCN)C(=O)NCCC(N)=O (Bz-Arg-Lys-[βAla]-NH2) | 32.9% | 109 µM | 19.8% | inactive | – | –
35 | N=C(N)NCCC[C@H](NC(=O)c1ccccc1)C(=O)N[C@@H](CCCCN)C(=O)NC(C(N)=O)C1CCCCC1 (stereo partly drawn) (Bz-Arg-Lys-[ξChg]-NH2) | 71.7% | 17.4 µM | 12.1% | inactive | – | –
36 | N=C(N)NCCC[C@H](NC(=O)c1ccccc1)C(=O)N[C@@H](CCCCN)C(=O)N1CCCCC1C(N)=O (stereo partly drawn) (Bz-Arg-Lys-[ξPip]-NH2) | 13.7% | 159 µM | 12.1% | inactive | – | –
37 | C#CCC(NC(=O)[C@H](CCCCN)NC(=O)[C@H](CCCNC(=N)N)NC(=O)c1ccccc1)C(N)=O (stereo partly drawn) (Bz-Arg-Lys-[ξPra]-NH2) | 72.5% | 17.5 µM | 14.3% | 5.2% | – | –
38 | N=C(N)NCCC[C@H](NC(=O)c1ccccc1)C(=O)N[C@@H](CCCCN)C(=O)N1Cc2ccccc2CC1C(N)=O (stereo partly drawn) (Bz-Arg-Lys-[ξTic]-NH2) | 41.6% | 65.8 µM | 17.8% | inactive | – | –
